# A3G deaminase – inhibitors of human APOBEC3G DNA deaminase; Q9HC16; AID 493012; recombinant A3G, ssDNA deamination FAM/TAMRA fluorescence; inhibition, % at 20 µM; actives 0.28% (n = 330,000);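 active = inhibition of at least 40% at 20 µM, with no more than 30% in the related APOBEC3A deaminase screen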;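 also: plate controls were DMSO wells with A3G for no effect and wells lacking A3G enzyme for full effect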
# ABHD5-PLIN5 inh – inhibitors of human ABHD5-perilipin-5 interaction. actives 0.78% (n = 360,000). Split G. princeps luciferase complementation, luminescence, 4 h. inhibition, % at 4 µM. AID 602281;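 active = inhibition above the mean inhibition across every tested compound plus 3 SD, cut at about 22% in these data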;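 also: 0% = DMSO only wells and the 100% control is not disclosed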
# Target sequence (Q00G26 whole entry, looked up): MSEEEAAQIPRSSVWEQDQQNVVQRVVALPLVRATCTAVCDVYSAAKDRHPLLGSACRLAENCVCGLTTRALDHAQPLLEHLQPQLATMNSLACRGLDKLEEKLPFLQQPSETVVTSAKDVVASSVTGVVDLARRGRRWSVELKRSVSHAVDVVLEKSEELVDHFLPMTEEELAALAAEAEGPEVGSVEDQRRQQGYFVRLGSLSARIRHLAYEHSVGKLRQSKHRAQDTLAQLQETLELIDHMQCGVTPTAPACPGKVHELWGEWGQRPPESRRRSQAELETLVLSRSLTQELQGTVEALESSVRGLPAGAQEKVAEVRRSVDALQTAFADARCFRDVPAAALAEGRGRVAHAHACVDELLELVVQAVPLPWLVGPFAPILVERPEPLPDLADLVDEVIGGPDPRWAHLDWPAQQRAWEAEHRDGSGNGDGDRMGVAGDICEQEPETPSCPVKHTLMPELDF
# Target sequence (Q8WTS1 whole entry, looked up): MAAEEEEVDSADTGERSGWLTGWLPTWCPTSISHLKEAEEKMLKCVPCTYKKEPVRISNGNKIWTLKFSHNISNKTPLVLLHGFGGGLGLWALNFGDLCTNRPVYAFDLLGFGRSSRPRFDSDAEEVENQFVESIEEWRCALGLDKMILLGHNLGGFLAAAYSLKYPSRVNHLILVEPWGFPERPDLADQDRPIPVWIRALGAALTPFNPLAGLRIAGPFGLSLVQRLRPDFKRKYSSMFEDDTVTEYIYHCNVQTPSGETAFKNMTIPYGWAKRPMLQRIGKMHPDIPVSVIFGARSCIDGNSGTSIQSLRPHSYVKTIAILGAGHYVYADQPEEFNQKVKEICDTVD
# A3A deaminase – inhibitors of human APOBEC3A DNA deaminase; recombinant A3A, FAM/TAMRA ssDNA deamination fluorescence; inhibition, % at 20 µM; actives 0.41% (n = 330,000); AID 493011;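 active = at least 40% inhibition at 20 µM here, with at most 30% in a related deaminase screen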;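 also: plate controls were A3A with DMSO for no effect and wells lacking A3A enzyme for full effect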
# PRMT1 inh – PRMT1 (human) inhibition, primary screen; inhibition, % at 2.79 µM; Q99873; recombinant PRMT1, activity-based probe fluorescence polarization; actives 1.3% (n = 370,000);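 active = inhibition above about 21% made by adding two undisclosed values, limit read from the data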
# core dimer inh – HCV core protein dimerization inhibition; inhibition, % at 5 µM; TR-FRET GST/Flag-core106 dimerization, 1536-well; AID 1899; actives 0.33% (n = 300,000);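 active = inhibition above the mean of all tested compounds plus 3 SD, set per screening campaign, cut at about 45% in these data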
#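 System: GST/Flag-tagged HCV core106 proteins. Incubation: compound-protein-antibody incubation 4 h at 22.5 °C. Technique: HTRF with 340 nm excitation, 617/671 nm emission. Medium: KF-containing HEPES buffer, pH 7.45, DTT, CHAPS, BSA. Read-out: inhibition (%) from 671 over 617 nm ratio. Also added: Eu(K)-anti-GST 90 ng/mL plus XL665-anti-Flag 1 µg/mL.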
# NS3 helicase inh – inhibitors of Hepatitis C virus NS3 helicase | NS3 helicase DNA unwinding, Cy5 molecular beacon fluorescence | inhibition, % at 10.9 µM | actives 0.56% (n = 290,000) | AID 1800;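 active = inhibition above the mean of all tested compounds plus 3 SD, set per campaign, cut at about 35% in these data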;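 also: 0% = DMSO wells and 100% = thioflavine S control wells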
#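 System: Hepatitis C virus NS3 helicase domain fragment enzyme | Reagent: Annealed dual-labelled DNA beacon duplex, ATP-started | Compound dosing: 10.9 µM single point, 0.8% DMSO | Incubation: 1 h reaction at 25 °C, ATP-initiated | Technique: Cy5 fluorescence | Evaluation: Percent inhibition from t60/t0 fluorescence ratio | Benchmarks: Low DMSO, high thioflavine S at 110 µM | Replication: Singlicate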
# Active calls of the source: *; nt = not tested or not shown. Shown are actives, neighbours in structure and some others; about 2.9% of the full set was active somewhere.
SMILES,A3G deaminase,ABHD5-PLIN5 inh,A3A deaminase,PRMT1 inh,core dimer inh,NS3 helicase inh
C=CCc1cccc(/C=N/c2ncccc2O)c1O,-6.2,-27.6,-7.1,21.8*,2.4,0.2
CCCc1cc(=O)[nH]c(SCC(=O)N2CCN(S(=O)(=O)c3ccc(Cl)cc3)CC2)n1,-0.2,-0.6,2.2,-3.0,-5.6,-0.9
Cc1sc2nc(SCC(=O)NCc3ccco3)[nH]c(=O)c2c1C,-11.2,0.1,-2.3,8.5,0.3,1.2
O=C1S/C(=C/c2ccc(N3CCOCC3)o2)C(=O)N1Cc1ccc(F)cc1,3.5,11.8,13.4,4.9,-7.0,12.8
O=C1N=C(c2ccccc2)S/C1=C\c1cccs1,12.2,-14.0,-2.9,21.5*,1.3,14.0
COc1cc(C=Nn2c(-c3cc(-c4ccccc4)n[nH]3)n[nH]c2=S)ccc1OC(C)=O,nt,nt,nt,32.9*,nt,nt
COc1ccc(C(=O)/C=C(\C)Nc2ccc3c(c2)OCO3)cc1,-1.6,-2.3,-3.0,21.6*,1.6,-8.4
CCc1nc2ccc(C(=O)NCc3ccccc3OC)cn2c1N(C)Cc1ccc(N(C)C)cc1,nt,3.8,nt,-2.2,nt,nt
O=C(CSc1nnc(-c2ccco2)o1)c1ccc[nH]1,6.9,-3.6,15.9,4.8,62.7*,19.0
Cc1cccc(Cc2cnc(NC(=O)CN3C(=O)/C(=C/c4ccccc4)SC3=S)s2)c1,-8.8,-12.8,-5.3,3.2,62.3*,11.9
COc1ccccc1/C=C/C=c1\sc2nc(=O)c(Cc3ccccc3)nn2c1=O,5.8,-9.3,4.6,19.0,61.3*,13.2
Cc1ccsc1C(=O)N1CCC1(C)C(=O)NS(=O)(=O)c1ccc(C#N)cc1 (stereo not drawn),nt,7.8,nt,2.8,nt,nt
CCC(=O)NC1=C(NC(C)c2ccccc2)C(=O)c2ccccc2C1=O (stereo not drawn),0.5,-9.3,-1.4,-1.2,-7.9,-0.6
COc1ccc(-c2csc(C(C)(NC(C)=O)c3ccccc3)n2)cn1 (stereo not drawn),nt,-2.6,nt,2.6,nt,nt
Cc1ccc(N(C(=O)c2csnn2)C(C(=O)NC2CCCCC2)c2ccccn2)cc1 (stereo not drawn),-6.7,-6.1,-1.4,0.0,-7.5,-3.4
COc1cc(CNn2cn[nH]c2=S)cc(Br)c1OCc1ccccc1F,-5.3,-9.2,1.5,23.7*,3.9,-13.2
CC1CCCN(Cc2c(O)ccc3c2O/C(=C\c2ccco2)C3=O)C1 (stereo not drawn),67.0,16.4,85.7,21.8*,-8.3,17.1
O=C1c2ccccc2C(=O)N1N(c1ccccc1)c1ccccc1,nt,8.7,nt,1.7,nt,nt
c1cc2c(cc1C1=NNC(=NC3CC3)SC1)OCCO2,-2.3,-20.8,-2.6,46.3*,-2.0,-8.2
Cc1cc(-c2nnc(SCC(=O)Nc3nc(-c4ccccc4)cs3)o2)no1,3.4,-5.1,9.9,24.7*,14.0,19.6
CCOC(=O)N1CCN(CCC(=O)c2ccc(OC)cc2)CC1,-4.2,1.8,-2.3,21.4*,1.3,3.4
COc1ccc(-c2nsc(C(=O)N(c3ccc(F)cc3)C(C(=O)NC3CCCC3)c3ccc(OC)cc3)c2N)cc1 (stereo not drawn),-5.3,3.2,-0.3,0.2,52.6*,-2.1
CCCCn1c(N)c(N(CC)C(=O)c2ccc(N3CCCC3=O)cc2)c(=O)[nH]c1=O,-1.2,1.2,18.7,-1.7,-3.2,nt
Cc1ccccc1Cn1cc(COC(=O)NCC(C)C)nn1,nt,nt,nt,-1.0,nt,nt
C/C=C/C=C\C(=O)Nc1cccc(C2=NOC3(C2)C[C@@H](C(N)=O)N(C(=O)c2cc([N+](=O)[O-])cc([N+](=O)[O-])c2)C3)c1 (stereo partly drawn),-8.4,-0.9,2.1,23.2*,28.6,nt
SMILES,A3G deaminase,ABHD5-PLIN5 inh,A3A deaminase,PRMT1 inh,core dimer inh,NS3 helicase inh
CN1C(=S)N(c2cccnc2)C(=O)/C1=C\c1ccc(N(C)C)cc1,nt,1.7,nt,-4.8,nt,-0.7
CCOC(=O)c1sc2nc3c(SCCC#N)cc(C(=O)c4cc(F)ccc4O)cn3c(=O)c2c1C,-6.0,2.7,-2.3,0.1,50.2*,17.5
O=C(/C=C(\Nc1ccc(Br)c(F)c1)c1ccccc1)c1ccccc1,nt,nt,nt,-1.1,nt,nt
O=C(NNc1nc2cc3c(cc2s1)OCO3)c1ccc(F)cc1,-11.7,6.5,-2.1,23.4*,-11.8,14.7
O=C(/C=C(\O)c1ccc(Cl)cc1)C(=O)NNC(=O)C(O)(c1ccccc1)c1ccccc1,6.6,-2.1,4.0,nt,15.2,54.4*
CCOc1ccc(CCNC(=O)c2ccccc2OCc2c(C)noc2C)cc1OCC,-7.1,3.0,0.3,0.3,0.8,nt
O=C(/C=C\c1ccc2c(c1)OCO2)Nc1c2c(nn1-c1ccc(Cl)cc1)CSC2,-11.7,3.3,-2.6,5.0,46.7*,0.4
CC(C)CN(C(=O)CSc1nc2ccccc2o1)c1c(N)n(Cc2ccccc2)c(=O)[nH]c1=O,-10.0,-13.4,4.1,5.9,nt,nt
COC(=O)c1ccc(N)cc1O,-3.3,4.4,-1.9,-0.2,-2.0,2.1
O=C(NNC(=O)c1cc2cc(Br)ccc2oc1=O)c1ccc(O)cc1,-4.8,-0.7,-1.2,-1.0,5.3,-12.5
O=C(CSc1n[nH]c(-c2ccc(Br)cc2)n1)N1CCOCC1,-6.0,12.1,-2.6,-2.2,nt,nt
CCOc1ccccc1-n1nnnc1SCC(=O)NC(=O)NCc1ccco1,8.8,3.5,17.4,0.1,57.0*,20.3
Cc1cccnc1NS(=O)(=O)c1ccccc1,nt,5.5,nt,-7.6,nt,nt
O=C(COC(=O)c1cccc(S(=O)(=O)N2CCN(c3ccccc3)CC2)c1)NCc1ccco1,1.4,4.7,18.1,1.1,82.4*,8.2
Cc1cc(NS(=O)(=O)c2ccc(NC(=O)c3ccco3)cc2)nc(C)n1,1.1,2.2,4.1,-1.3,-5.2,-4.9
Cc1cc(O)ccc1N=Cc1c(C(F)(F)F)[nH][nH]c1=O,28.0,-14.6,-2.2,25.4*,-9.5,4.6
COc1ccc(CNC(=O)c2ccc(-n3ccnc3)c3ccoc23)cc1OC,nt,3.8,nt,0.6,nt,nt
COC(=O)c1cc(C)sc1NC(=O)CSc1ncccn1,3.4,0.3,1.8,22.2*,0.0,-0.8
COc1ccc(/C=C/C(=O)NCC(=O)N/N=C/c2cc(Br)ccc2OCc2ccccc2)cc1,-2.8,4.8,-0.1,-1.6,49.1*,-3.4
